Assay results taken from ChEMBL document CHEMBL1123133, “1H-2-Benzopyran-1-one derivatives, microbial products with pharmacological activity. Conversion into orally active derivatives with antiinflammatory and antiulcer activities” (J Med Chem, 1985).

What was measured:
[1] = Concentration detected in blood of rat 1 hr after an oral dose of 200 mg/kg; type: ADME, organism-based; set-up: dose 200 mg/kg, route oral
How it was run: (§1)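 Male Wistar rats (120–160 g), 5–7 per group, fasted 24 h, given 200 mg/kg orally as aqueous HCl salt formulation (drug/glycerin/HCO-60 1/12/0.05 by weight). Jugular blood taken under ether at 1 or 3 h into citric acid; plasma deproteinized with ethanol (acetone for 5d) and analysed by C18 HPLC at 254 nm. Values recovery-corrected, mean of 6–7 rats.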

[2] = Concentration detected in blood of rat 3 hr after an oral dose of 200 mg/kg of the compound; type: ADME, organism-based; set-up: dose 200 mg/kg, route oral; how it was run: as §1
Rattus norvegicus [3] = assay: % recovery 1 from whole blood of 7 wistar rats after an oral dose of the compound; type: ADME, organism-based; details: in vivo
Rattus norvegicus [4] = assay: Gastroprotective activity as % protection against stress ulcers in 5 rats after an intraperitoneal dose of 12.5 mg/kg; type: functional
How it was run: (§2)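 Stress ulcer by restraint and water immersion: male Wistar rats (160–180 g), fasted 24 h, given test compound po or ip as HCl salt in aqueous glycerin/HCO-60 formulation (1/12/0.05 by weight). Vehicle-only controls. After 1 h, restrained in net cage and immersed in 21 °C water for 6 h. Percent ulcer inhibition calculated; five rats per dose.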

Rattus norvegicus [5] = assay: Gastroprotective activity as % protection against stress ulcers in 5 rats after an intraperitoneal dose of 25 mg/kg; type: functional; how it was run: as §2
Rattus norvegicus [6] = assay: Gastroprotective activity as % protection against stress ulcers in 5 rats after an intraperitoneal dose of 50 mg/kg; type: functional; how it was run: as §2
Rattus norvegicus [7] = assay: Gastroprotective activity as % protection against stress ulcers in 5 rats after an oral dose of 100 mg/kg; type: functional; how it was run: as §2
Rattus norvegicus [8] = assay: Gastroprotective activity as % protection against stress ulcers in 5 rats after an oral dose of 25 mg/kg; type: functional; how it was run: as §2
Rattus norvegicus [9] = assay: Gastroprotective activity as % protection against stress ulcers in 5 rats after an oral dose of 50 mg/kg; type: functional; how it was run: as §2
Rattus norvegicus [10] = assay: Concentration 5c detected in blood of rat 1 hr after an oral dose of 200 mg/kg of the compound; type: ADME, organism-based; set-up: dose 200 mg/kg, route oral; details: in vivo
How it was run: (§3)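 Male Wistar rats (120–160 g, 5–7 per group) fasted 24 h, then given 200 mg/kg orally as the HCl salt in a glycerin/HCO-60 formulation (drug/glycerin/HCO-60 1/12/0.05 by weight) in aqueous solution. At 1 or 3 h, jugular blood was citrated and plasma was ethanol-deproteinized, then analysed by reverse-phase HPLC at 254 nm. Values were recovery-corrected from blood spiked at 50 μg/mL and are means of 6–7 rats.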

Rattus norvegicus [11] = assay: Concentration 5c detected in blood of rat 3 hr after an oral dose of 200 mg/kg of the compound; type: ADME, organism-based; set-up: dose 200 mg/kg, route oral; details: in vivo; how it was run: as §3
Rattus norvegicus [12] = assay: Concentration 6c detected in blood of rat 1 hr after an oral dose of 200 mg/kg of the compound; type: ADME, organism-based; set-up: dose 200 mg/kg, route oral; details: in vivo; how it was run: as §3
Rattus norvegicus [13] = assay: Concentration 6c detected in blood of rat 3 hr after an oral dose of 200 mg/kg of the compound; type: ADME, organism-based; set-up: dose 200 mg/kg, route oral; details: in vivo; how it was run: as §3
[14] = Solubility in water, tested as a HCl salt; type: physicochemical; details: read-out: S
How it was run: (§4)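 HCl salts suspended in excess in water or 10 mM phosphate buffer pH 7.5, sonicated 10 min at 20 °C to saturation, centrifuged; supernatant quantified by HPLC.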

[15] = Lipid solubility measured as chloroform-water partition coefficient; type: physicochemical
How it was run: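 Partition between chloroform and 10 mM phosphate buffer pH 7.5 (1:1 volume); drug at 1 mg/mL initially in aqueous phase, shaken 20 min at 20 °C, centrifuged, both phases quantified by HPLC. HCl salts used.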

Rattus norvegicus [16] = assay: % recovery of the compound, compound 1 and compound 6a from whole blood of 7 wistar rats after an oral dose of the compound; type: ADME, organism-based; details: in vivo
Cavia porcellus = assay: Antiinflammatory activity evaluated as Minimum effective oral dose that inhibits dextran UV erythema in guinea pig; type: functional
Rattus norvegicus [17] = assay: Antiinflammatory activity evaluated as Minimum effective oral dose that inhibits bradykinin paw edema in rat; type: functional
Rattus norvegicus [18] = assay: Antiinflammatory activity evaluated as Minimum effective oral dose that inhibits carrageenan paw edema in rat; type: functional
Rattus norvegicus [19] = assay: Antiinflammatory activity evaluated as Minimum effective oral dose that inhibits dextran paw edema in rat; type: functional
Rattus norvegicus [20] = assay: Antiinflammatory activity evaluated as Minimum effective oral dose that inhibits adjuvant arthritis in rats; type: functional
How it was run: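 Adjuvant arthritis: male Sprague-Dawley rats (180–200 g), 8–10 per group, injected in right hind paw with Mycobacterium butyricum powder in corn oil (0.6 mg/0.1 mL). Oral dosing started 1 h after adjuvant, then daily for 18 days; observed 28 days. Minimum effective dose recorded.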

[21] = Acute toxicity evaluated as oral lethal dose in rat; type: organism-based; details: in vivo
How it was run: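 Oral dosing of male Wistar rats (120-140 g), given as HCl salt; LD50 derived from mortality over 7 days.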

Rattus norvegicus [22] = assay: Gastroprotective activity as % protection against stress ulcers in 5 rats after an oral dose of 12.5 mg/kg; type: functional; how it was run: as §2
[23] = Solubility in phosphate buffer, tested as a HCl salt; type: physicochemical; how it was run: as §4
Rattus norvegicus [24] = assay: Concentration 6e detected in blood of rat 1 hr after an oral dose of 200 mg/kg of the compound; type: ADME, organism-based; set-up: dose 200 mg/kg, route oral; details: in vivo; how it was run: as §1
Rattus norvegicus [25] = assay: Concentration 6e detected in blood of rat 3 hr after an oral dose of 200 mg/kg of the compound; type: ADME, organism-based; set-up: dose 200 mg/kg, route oral; details: in vivo; how it was run: as §1
Rattus norvegicus [26] = assay: Concentration 1 detected in blood of rat 1 hr after an oral dose of 200 mg/kg; ND is Not Detected.; type: ADME, organism-based; set-up: dose 200 mg/kg, route oral; details: in vivo; how it was run: as §1
Rattus norvegicus [27] = assay: Concentration 1 detected in blood of rat 3 hr after an oral dose of 200 mg/kg; ND is Not Detected.; type: ADME, organism-based; set-up: dose 200 mg/kg, route oral; details: in vivo; how it was run: as §1
Rattus norvegicus [28] = assay: Concentration 5e detected in blood of rat 1 hr after an oral dose of 200 mg/kg of the compound; type: ADME, organism-based; set-up: dose 200 mg/kg, route oral; details: in vivo; how it was run: as §1
Rattus norvegicus [29] = assay: Concentration 5e detected in blood of rat 3 hr after an oral dose of 200 mg/kg of the compound; type: ADME, organism-based; set-up: dose 200 mg/kg, route oral; details: in vivo; how it was run: as §1

| Compound | Protection (Rattus norvegicus [4]) | Protection (Rattus norvegicus [5]) | Protection (Rattus norvegicus [6]) | Protection (Rattus norvegicus [7]) | Protection (Rattus norvegicus [8]) | Protection (Rattus norvegicus [9]) | solubility [14] | P [15] | Recovery (Rattus norvegicus [16]) | solubility [23] | other results |
| --- | --- | --- | --- | --- | --- | --- | --- | --- | --- | --- | --- |
| CC(C)C[C@H](NC(=O)C(O)C1OC(=O)CC1N)[C@@H]1Cc2cccc(O)c2C(=O)O1.Cl (stereo not given in full) | 66% | 83% | 83% | 78% | 44% | 66% | – | – | – | – | concentration at 1 h [1]: 800 ng/mL; concentration at 3 h [2]: 600 ng/mL; Recovery (Rattus norvegicus [3]): 50% |
| CCCNC1CC(=O)OC1C(O)C(=O)NC(CC(C)C)C1Cc2cccc(O)c2C(=O)O1 (stereo not given) | 44% | 66% | 89% | 100% | 78% | 94% | > 100000 µg/mL | 260 | 40% | 1600 µg/mL | Concentration (Rattus norvegicus [10]): 14200 ng/mL; Concentration (Rattus norvegicus [11]): 3400 ng/mL; Concentration (Rattus norvegicus [12]): 6400 ng/mL; Concentration (Rattus norvegicus [13]): 3400 ng/mL; ED50 (Cavia porcellus): 12 mg/kg; ED50 (Rattus norvegicus [17]): 69 mg/kg; ED50 (Rattus norvegicus [18]): 124 mg/kg; ED50 (Rattus norvegicus [19]): 43 mg/kg; EDmin (Rattus norvegicus [20]): 15 mg/kg; LD50 [21]: 1080 mg/kg; Protection (Rattus norvegicus [22]): 17% |
| CCCCCNC1CC(=O)OC1C(O)C(=O)NC(CC(C)C)C1Cc2cccc(O)c2C(=O)O1 (stereo not given) | – | 56% | 44% | 56% | 44% | 33% | 7300 µg/mL | 1900 | 50% | 330 µg/mL | Concentration (Rattus norvegicus [24]): 800 ng/mL; Concentration (Rattus norvegicus [25]): 600 ng/mL; Concentration (Rattus norvegicus [26]): Not detected; Concentration (Rattus norvegicus [27]): Not detected; Concentration (Rattus norvegicus [28]): 1200 ng/mL; Concentration (Rattus norvegicus [29]): 800 ng/mL |
